High-throughput results deposited in PubChem by several laboratories.
HKDC1 inh – HKDC1 (human) hexokinase inhibition; Q2TB90; recombinant HKDC1, G6PDH/diaphorase resazurin coupled fluorescence; inhibition, % at 20 µM; 0.16% of 340,000 active; AID 493160;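 active = inhibition above about 35% when tested at 20 µM, limit read from the data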;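 also: plate controls were DMSO wells with enzyme for no effect and DMSO wells lacking enzyme for full effect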
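Assay system: recombinant HKDC1 hexokinase; detection: coupled resazurin fluorescence, excitation 525 nm, emission 613 nm; benchmarks: DMSO-plus-enzyme-mix negative control, buffer-substituted positive control; compound dosing: single 20 µM dose; schedule: 90 min at room temperature in dark; also added: glucose plus 1 mM ATP as hexokinase substrates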
Tb hexokinase – T. brucei hexokinase 1 inhibition. recombinant TbHK1, G6PDH-coupled NADH A340. inhibition, % at 10 µM. 0.11% of 220,000 active;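 active = inhibition of 50% or more in the single-dose primary screen; inactive = inhibition below 50%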
EP2 antag – blocks the human prostaglandin E2 receptor EP2 | P43116 | C6 glioma cells expressing human EP2, cAMP TR-FRET; cells stimulated with saturating PGE2 | inhibition, % at 25 µM | 0.52% of 260,000 active | AID 1422;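 active = percent inhibition above 40 after rounding to a whole number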;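 also: rat C6 glioma host cells with rolipram phosphodiesterase inhibitor present; the protocol text gives 20 µM as final concentration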
EP2 mod – modulates human prostaglandin E2 receptor EP2 signaling; EP2-expressing cells, cAMP HTRF FRET, PGE2 co-stimulation; induction, % at 25 µM; 0.83% of 260,000 active;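 active = compounds whose cAMP rise, as percent of the full-agonist control response, exceeds 60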;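 also: rat C6 glioma line stably carrying human EP2 under a CMV promoter; the protocol text gives 20 µM as final concentration; 100% = response of wells given 1 µM PGE2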
PHOSPHO1 inh – inhibitors of human PHOSPHO1 phosphatase; Q8TCT1; recombinant PHOSPHO1, absorbance phosphatase assay; inhibition, % at 13.3 µM; 1.1% of 290,000 active; AID 1565; in the data active = inhibition above about 60%
PfGluPho inh – PfG6PD (Plasmodium falciparum) enzyme inhibition; AID 504690; PfGluPho enzyme, NADPH resazurin-diaphorase fluorescence; inhibition, % at 20 µM; 0.78% of 350,000 active;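 active = inhibition reaching at least a set limit at 20 µM in the primary screen, cut at about 59% in these data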;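 also: 0% = DMSO wells with substrate and 100% = DMSO wells lacking glucose-6-phosphate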
PfG6PD confirm – PfG6PD inhibition, single-dose confirmed | shares compounds with PfGluPho inh | recombinant PfGluPho, NADPH-diaphorase-resazurin fluorescence | inhibition, % at 20 µM | 34% of 2,400 active | AID 504753;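 active = inhibition of at least 50% at 20 µM in any single replicate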;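 also: 0% = DMSO with substrate and 100% = DMSO lacking glucose-6-phosphate substrate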
Diaph ctr 10uM – inhibits diaphorase or oxidizes, flagging false PfG6PD hits | shares compounds with PfGluPho inh | diaphorase-coupled resazurin reduction, fluorescence, NADPH 10 uM | inhibition, % at 20 µM | 39% of 820 active | AID 504862;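 active = average inhibition reaching 50% or more with the compound at 20 µM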;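 also: resorufin red fluorescence formed as diaphorase reduces resazurin using NADPH; 0% = DMSO with enzyme and 100% = DMSO without enzyme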
Diaphorase 30uM – inhibits diaphorase or oxidizes, flagging false PfG6PD hits; inhibition, % at 20 µM; shares compounds with PfGluPho inh; AID 504863; Diaphorase/resazurin coupled assay, resorufin fluorescence, 30 uM NADPH; 29% of 820 active;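 active = inhibition averaging 50% or more, tested at 20 µM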;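 also: 0% = DMSO with enzyme and 100% = DMSO wells lacking diaphorase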
* = called active by the depositor. The list is not random: actives were taken first. Their share in the collection is about 2.5%.

Screening Cc1[nH]c(=S)c(C#N)c(C)c1CCC#N returned HKDC1 inh -3, Tb hexokinase -20, EP2 antag 7, EP2 mod -4, PHOSPHO1 inh -25, PfGluPho inh 69*, PfG6PD confirm 51*, Diaph ctr 10uM 11 and Diaphorase 30uM -3.
For Cc1nc2sc3c(c2c(=O)n1N)CCC(C)C3 (stereo not given) the results were EP2 antag 7 and EP2 mod -123.
For CCOC(=O)CSc1nc2c(sc(=S)n2-c2ccccc2OC)c(=O)n1-c1ccccc1OC the results were HKDC1 inh 2, PHOSPHO1 inh 14 and PfGluPho inh 55.
O=C1C=CC(=O)N1c1ccc2c(c1)Cc1cc(F)ccc1-2 was read as HKDC1 inh 2, PfGluPho inh 84* and PfG6PD confirm 45.
Screening COc1ccc(-c2cn3cc(C)ccc3n2)cc1F returned HKDC1 inh -5, Tb hexokinase 1, EP2 antag 2, EP2 mod -56, PHOSPHO1 inh 23, PfGluPho inh 107*, PfG6PD confirm 73*, Diaph ctr 10uM 64* and Diaphorase 30uM 54*.
CCOc1ccc(OCC)c(NC(=O)CSc2nc3c(C)c(C)ccc3cc2C#N)c1 was read as EP2 antag 24 and EP2 mod 1.
Screening CCc1cc2cc3c(cc2nc1SCC(=O)N1CCCCC1C)OCO3 (stereo not given) returned EP2 antag 9 and EP2 mod -2.
CN1CCN(C(=S)C(=O)Nc2ccc(Br)cc2)CC1 was read as HKDC1 inh -9, Tb hexokinase -3, EP2 antag 9, EP2 mod 11, PHOSPHO1 inh -1, PfGluPho inh 81*, PfG6PD confirm 74*, Diaph ctr 10uM -9 and Diaphorase 30uM -4.
For O=[N+]([O-])c1ccc(-c2c[nH]c(=S)[nH]2)cc1 the results were HKDC1 inh -10, Tb hexokinase -5, EP2 antag 11, EP2 mod -26, PHOSPHO1 inh -28, PfGluPho inh 64* and PfG6PD confirm 34.
COc1ccccc1-n1nnnc1SCC(=O)Nc1ccc(C)cc1 was read as EP2 antag 4 and EP2 mod -13.
`CCOC(=O)C1=C(C)NC(=O)NC1c1ccoc1` (stereo not given) gave HKDC1 inh 2, Tb hexokinase -6, EP2 antag 11, EP2 mod 6, PHOSPHO1 inh 19 and PfGluPho inh -14.
COc1ccc(C(=O)Nc2sc(C)c(-c3ccccc3)c2C#N)cc1OC was read as HKDC1 inh 1, Tb hexokinase -22, EP2 antag 12, EP2 mod 5, PHOSPHO1 inh 16, PfGluPho inh 67* and PfG6PD confirm -10.
Screening CCOc1ccc2c(c1)C1(SC(NC(C)=O)=NN1C(C)=O)C(=O)N2C(C)=O (stereo not given) returned EP2 antag 12 and EP2 mod -19.
CCOc1ccc(C2NC(=O)C(O)=C2C(C)=O)cc1 (stereo not given) was read as EP2 antag 11 and EP2 mod -17.
`COc1ccc(CC(=O)NCc2ccccc2)cc1S(=O)(=O)N1CCOCC1` gave HKDC1 inh -14, Tb hexokinase 1, EP2 antag 15, EP2 mod -6, PHOSPHO1 inh -10 and PfGluPho inh -5.
`O=C1OC2(c3ccccc31)c1ccccc1-c1ccccc12` gave HKDC1 inh 3, PfGluPho inh 84* and PfG6PD confirm 31.
